Shown are actives, neighbours in structure and some others; about 4.1% of the full set was active somewhere.
Dynein transport: dynein cargo transport inhibition; 3617.4 mouse cells, GR-EGFP nuclear translocation imaging; test concentration mostly 20 µM; stimulated with dexamethasone, 1 µM; hits give low values; z-score, hits read low; hit rate 0.47% among 220,000;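 active means plate z-score of nuclear minus cytoplasmic receptor signal below a set negative limit, without overly bright fluorescence or cell loss, cut at about -3.5 in these data, passing the limit was not always enough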;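 further: z-score of nuclear minus cytoplasmic ring GR-EGFP intensity difference per well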
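Buffer or medium: tet-free medium with charcoal-stripped serum / Also added: dexamethasone agonist, 1.0 µM final, for 30 min / Timing: induction 48 h, compound 1 h, agonist 30 min / Measured by: high-content fluorescence imaging after fixation / Read-out: nuclear-to-cytoplasmic GR-EGFP distribution per well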
ROMK mod: modulates human ROMK potassium channel activity. P48048. Tet-inducible ROMK, thallium flux fluorescence; actives lie on both sides. B-score at 10 µM. hit rate 2% among 130,000;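 active means signal ratio slope over the read window, or its plate-corrected B-score, at least 3 SD from the plate mean, either direction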;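 further: B-score of the F/F0 ratio slope over 7 to 12 s after thallium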
Target sequence (P48048 whole entry, looked up): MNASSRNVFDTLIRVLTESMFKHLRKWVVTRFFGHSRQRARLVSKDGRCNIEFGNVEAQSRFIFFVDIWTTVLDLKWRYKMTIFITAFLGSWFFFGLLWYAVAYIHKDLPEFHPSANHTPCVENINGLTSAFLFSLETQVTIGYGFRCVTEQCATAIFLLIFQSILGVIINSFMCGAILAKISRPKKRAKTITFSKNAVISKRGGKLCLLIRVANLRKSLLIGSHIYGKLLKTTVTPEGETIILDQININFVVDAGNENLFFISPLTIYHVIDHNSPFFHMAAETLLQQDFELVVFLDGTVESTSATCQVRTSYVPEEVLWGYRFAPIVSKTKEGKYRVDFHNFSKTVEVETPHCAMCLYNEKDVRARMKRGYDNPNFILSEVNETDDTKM
Cl transport mod: KCC2 (human) Cl- transport modulation. Q9H2X9. AID 1456. B-score of Tl+ flux slope (higher = more flux/activation; lower = inhibition) at 10 µM. hit rate 2.2% among 190,000. KCC2 cells, thallium flux FluoZin-2 fluorescence;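 active means thallium flux slope and its plate-corrected score both differing from the plate sample mean at a set confidence after two filtering rounds, in either direction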;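 further: slope of fluorescence scaled to starting intensity during 10 to 20 s after thallium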
Redox H2O2 prof: compounds producing H2O2 with reducing agent – biochemical, NIH compound library profiling, artefact control for MLSCN library redox annotation, primary screen | DTT-dependent redox cycling H2O2, phenol red/HRP absorbance; 100% = 100 µM peroxide control, 0% = buffer | activation, % at 10 µM | hit rate 0.03% among 200,000 | AID 878;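 active means activation of at least 50% relative to the plate's high and low controls in the primary single-dose screen; inactive means activation below 50%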;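 further: compound incubated with DTT at 0.8 mM final as the reducing agent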
Autophagy mod: modulators of autophagy | hit rate 0.98% among 190,000 | calls only at 10 µM (by protocol) | AID 463193 | MEF GFP-LC3 puncta imaging; test concentration mostly 10 µM;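 active means percentage of spot-positive cells more than 3 SD above its plate mean, without a fluorescence outlier flag or 80% toxicity; inconclusive means no clear call, values can overlap the other calls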
ROMK retest: confirmation of human ROMK potassium channel modulators. shares compounds with ROMK mod. ROMK thallium flux, fluorescence ratio; hits give low values. normalized thallium flux (F/F0 slope) at 10 µM. hit rate 54% among 3,000. AID 1917;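 active means Flux at 10 µM at least 3 SD below or above vehicle control mean in one or both replicates; inconclusive means no clear call, values can overlap the other calls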
Hits are given with their value.

O=C(Nc1ccccc1-c1ccccc1)NC1CC2CCCC(C1)N2CCc1ccccc1 (stereo unspecified) was read as Dynein transport inactive, ROMK mod -3.1, Cl transport mod inactive, Redox H2O2 prof inactive, Autophagy mod inactive and ROMK retest 0.058.
O=[N+]([O-])c1cc(S(=O)(=O)N2CCCCCC2)ccc1Cl was read as Dynein transport inactive, ROMK mod -3.87, Cl transport mod inactive, Redox H2O2 prof inactive, Autophagy mod inactive and ROMK retest 0.0644.
For Cc1ccsc1/C=N/NC(=O)CO the results were Dynein transport inactive, ROMK mod inactive, Redox H2O2 prof inactive and Autophagy mod inactive.
`CCOc1ccccc1/C=N/NC(=O)CNC(=O)c1cccs1` gave Dynein transport inactive, ROMK mod -2.1, Cl transport mod inactive, Redox H2O2 prof inactive, Autophagy mod inactive and ROMK retest inactive.
Screening COc1ccc(C2=NOC(C(=O)Nc3ccc4c(c3)OCO4)C2)cc1OC (stereo unspecified) returned Dynein transport inactive, ROMK mod inactive, Cl transport mod inactive, Redox H2O2 prof inactive and Autophagy mod inactive.
Screening Fc1cccc(Cc2noc(CN3CCCCC3CCc3ccccn3)n2)c1 (stereo unspecified) returned Dynein transport inactive, ROMK mod inactive, Cl transport mod inactive, Redox H2O2 prof inactive and Autophagy mod inactive.
Screening Cc1c(NC(=O)CSc2ncnc3ccccc23)c(=O)n(-c2ccccc2)n1C returned Dynein transport inactive, ROMK mod inactive, Cl transport mod inactive, Redox H2O2 prof inactive and Autophagy mod inactive.
O=C1NC(=Nc2ccc3ccccc3c2)S/C1=C/c1ccco1 was read as Dynein transport inactive, ROMK mod 2.6, Cl transport mod inactive, Redox H2O2 prof inactive, Autophagy mod inactive and ROMK retest inactive.
For COCCn1c(-c2ccc(Cl)cc2)nc2c(c(=O)c3ccccc3n2C)c1=O the results were Dynein transport inactive, Cl transport mod inactive, Redox H2O2 prof inactive and Autophagy mod inactive.
CCc1ccccc1NC(=O)c1cnc2scc(C)n2c1=O was read as Dynein transport inactive, Cl transport mod inactive, Redox H2O2 prof inactive and Autophagy mod inactive.
Screening CC1CCCCN1c1cc(C#N)c(C#N)cc1[N+](=O)[O-] (stereo unspecified) returned Dynein transport inactive, ROMK mod inactive, Cl transport mod inactive, Redox H2O2 prof inactive and Autophagy mod inactive.
`CCOc1ccc2nnnn2n1` gave Dynein transport inactive, ROMK mod inactive, Redox H2O2 prof inactive and Autophagy mod inactive.
Screening COCCn1c(C(=O)N2CCCC2)cc2c1C[C@H]1CN(C(=O)c3ccccc3)[C@@](Cc3ccc(F)cc3)(C(=O)OC)[C@@H]21 returned Dynein transport inactive, ROMK mod inactive, Cl transport mod inactive, Redox H2O2 prof inactive and Autophagy mod inactive.
COC(=O)[C@@]1(Cc2ccc(F)cc2)[C@H]2c3cc(C(=O)N(C)C)n(Cc4ccc(OC)c(OC)c4)c3C[C@H]2CN1C(=O)c1ccccc1 was read as Dynein transport inactive, ROMK mod -3.5, Cl transport mod inactive, Redox H2O2 prof inactive, Autophagy mod inactive and ROMK retest 0.057.
Screening CN1CCN(Cc2c(O)ccc3cc(-c4ccccn4)c(=O)oc23)CC1 returned Dynein transport inactive, ROMK mod -3.3, Cl transport mod inactive, Redox H2O2 prof inactive, Autophagy mod inactive and ROMK retest 0.059.
Screening Cc1ccc(S(=O)(=O)NNC(=O)c2sccc2-n2cccc2)cc1 returned Dynein transport inactive, Redox H2O2 prof inactive and Autophagy mod inactive.
For CCOc1ccc(-c2[nH]ncc2-c2ccc(OC)c(OC)c2)c(O)c1 the results were Dynein transport inactive, ROMK mod 3.7, Cl transport mod inactive, Redox H2O2 prof inactive, Autophagy mod inactive and ROMK retest 0.099.
Screening Cc1cccc(N2CCN(C(=O)CC(NC(=O)c3ccccc3Cl)c3ccccc3)CC2)c1C (stereo unspecified) returned Dynein transport inactive, ROMK mod -4.7, Cl transport mod inactive, Redox H2O2 prof inactive, Autophagy mod inactive and ROMK retest 0.054.
Screening CC(C)(C)C1CC=C2C(C#N)=C(N)C(C#N)(C#N)C(c3cccs3)C2C1 (stereo unspecified) returned Dynein transport inactive, ROMK mod -3, Cl transport mod inactive, Redox H2O2 prof inactive, Autophagy mod inactive and ROMK retest 0.055.
C=CCOc1ccc(C2CC(C)=NN2c2ccccc2)cc1 (stereo unspecified) was read as Dynein transport inactive, ROMK mod inactive, Cl transport mod inactive, Redox H2O2 prof inactive and Autophagy mod inactive.
For CN1C(=O)N(C)c2ccc(C=O)c3cccc1c23 the results were Dynein transport inactive, ROMK mod -3.4, Cl transport mod inactive, Redox H2O2 prof inactive, Autophagy mod inactive and ROMK retest 0.068.
COc1ccc2cc(C(c3nnnn3Cc3ccc(F)cc3)N3CCCCCC3)c(=O)[nH]c2c1 (stereo unspecified) was read as Dynein transport inactive, Cl transport mod inactive, Redox H2O2 prof inactive, Autophagy mod inactive and ROMK retest 0.0557.
Screening CCCCCCCCCCCC(=O)NC(Cc1ccc(OC)c([N+](=O)[O-])c1)C(=O)O (stereo unspecified) returned Dynein transport inactive, ROMK mod 4.5, Cl transport mod inactive and ROMK retest inconclusive.
CC(=O)C1=C(C)NC(SCC(=O)c2cc(Cl)ccc2Cl)=C(C#N)C1c1ccco1 (stereo unspecified) was read as Dynein transport inactive, ROMK mod inactive, Redox H2O2 prof inactive and Autophagy mod inactive.
`O=C(COc1ccc(Cl)cc1)NCc1ccncc1` gave Dynein transport inactive, Cl transport mod inactive, Redox H2O2 prof inactive and Autophagy mod inactive.
CN=C(NC1CCCCC1)c1ccc(Cl)cc1 was read as Dynein transport inactive, ROMK mod inactive, Cl transport mod inactive, Redox H2O2 prof inactive and Autophagy mod inactive.
`CCOc1cc(CNC2CCCC2)cc(Cl)c1OCc1ccc(F)cc1` gave Dynein transport inactive, ROMK mod -3.8, Cl transport mod inactive, Redox H2O2 prof inactive, Autophagy mod inactive and ROMK retest 0.061.
`N=c1sccn1CC(=O)N1N=C(c2ccc(Cl)cc2)CC1c1ccco1` (stereo unspecified) gave Dynein transport inactive, ROMK mod -3.2, Cl transport mod inactive, Redox H2O2 prof inactive, Autophagy mod inactive and ROMK retest 0.064.
Cc1csc2c(N3CCN(C(=S)Nc4ccc(F)cc4F)CC3)ncnc12 was read as Dynein transport inactive, ROMK mod -3.3, Cl transport mod inactive and ROMK retest 0.061.
For CN1CCN(Cc2c(O)ccc3cc(Br)ccc23)CC1 the results were Dynein transport inactive, ROMK mod inactive, Cl transport mod inactive, Redox H2O2 prof inactive and Autophagy mod inactive.
Screening COc1ccccc1-n1ccnc1SCC(=O)NCc1ccco1 returned Dynein transport inactive, ROMK mod inactive, Cl transport mod inactive, Redox H2O2 prof inactive and Autophagy mod inactive.
`Cc1ccc(-n2nnnc2SCC(=O)Nc2sc(C)c(C)c2C#N)cc1C` gave Dynein transport inactive, Cl transport mod inactive, Redox H2O2 prof inactive, Autophagy mod inactive and ROMK retest inactive.
For Cc1ccc2c(c1)C(=O)CC(O)(C(F)F)O2 (stereo unspecified) the results were Dynein transport inactive, Cl transport mod inactive and ROMK retest inactive.
